Drawing on ChEMBL document CHEMBL4513216, “Probing the Open Global Health Chemical Diversity Library for Multistage-Active Starting Points for Next-Generation Antimalarials” (ACS Infect Dis, 2020), this text covers cytotoxicity for 98 compounds.

SMILES strings stand for the structures.

The data set is described as follows: Toxicity liver stage against HepG2, at 10uM. Format: cell-based. Further details: test concentration 10 uM, cell line HepG2-A16-CD81EGFP. The conditions noted are these: human, HepG2-A16-CD81EGFP cells; read-out: INHIBITION
A digest of the protocol: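 Uninfected HepG2-A16-CD81EGFP cells, 3 × 10^3 per well, 1536-well, plated on prespotted compound at 10 μM final, parasite-free screening media added to match infected plates; puromycin 10 μM positive, DMSO 0.5% negative; run in parallel with 48 h PbLuc assay at 37 °C, 5% CO2; viability by CellTiter-Glo luminescence, normalized to controls.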
In the case of `CCC(C)(C)C1CCCN1C(=O)c1coc(S(=O)(=O)NC)c1` (stereo not drawn), the cytotoxicity at 10 µM is -13.5%.

Regarding `COCCc1ncc(CN2CCCC(C(=O)c3ccccc3)C2)cn1` (stereo not drawn), the cytotoxicity at 10 µM was -1.38%.

With `O=C1N(Cc2ccc(F)c(F)c2)CCCC1(O)CNCc1cccnc1` (stereo not drawn), the cytotoxicity at 10 µM is 0.598%.

As to `Cc1ccc(N2CCC3(CC2)CC(OCC(=O)N(C)C)CO3)nn1` (stereo not drawn), the cytotoxicity at 10 µM is -7.59%.

With `CCS(=O)(=O)c1ncc(CN(C)Cc2ccccc2Cl)n1CCOC`, the cytotoxicity at 10 µM is 3.58%.

In the case of `CNC(=O)CN1CCC(c2cc(OC)cc(OC)c2)C1` (stereo not drawn), the cytotoxicity at 10 µM came out at 4.38%.

On to `COc1ncccc1CN1C[C@H]2C[C@@H](C(=O)NCC3CC3)N(C)[C@H]2C1`, for which the cytotoxicity at 10 µM was -2.54%.

As to `COc1ccccc1OCCNC(=O)CN1CCc2cncnc2C1`, the cytotoxicity at 10 µM was -15.6%.

`CCc1oc2ccc(NS(C)(=O)=O)cc2c1C(=O)OC`: the cytotoxicity at 10 µM amounted to 6.8%.

Regarding `COCC(=O)N1CCCC(c2nc(N)ncc2-c2cccc(F)c2)C1` (stereo not drawn), the cytotoxicity at 10 µM was -0.6%.

For `CCN1C(=O)C[C@@H]2[C@@H]1CCN2S(=O)(=O)Cc1ccc(C)cc1`, the cytotoxicity at 10 µM is -6.22%.

With `Cc1ccsc1CCNC(C)C(=O)NC1CCCC1` (stereo not drawn), the cytotoxicity at 10 µM was -4.44%.

As for `CNC(=O)c1nc(COc2ccc3c(c2)OCO3)no1`, the cytotoxicity at 10 µM stood at 2.03%.

On to `CCS(=O)(=O)N1CCCn2cnc(COc3cccnc3)c2C1`, for which the cytotoxicity at 10 µM is -0.00278%.

With `Cc1ncc(C(=O)N2CCCC(n3nc(C)nc3C)C2)c(C(C)C)n1` (stereo not drawn), the cytotoxicity at 10 µM was -1.81%.

`Cn1cc(Br)cc(NC(=O)Cc2cccs2)c1=O`: the cytotoxicity at 10 µM turned out to be 2.14%.

Turning to `CC(C)C1CN(C(=O)c2ccn(C)c(=O)c2)c2ccccc2N1` (stereo not drawn), the cytotoxicity at 10 µM is -6.01%.

Turning to `CNc1cc(C2CN(Cc3scnc3C)CCO2)nc(C)n1` (stereo not drawn), the cytotoxicity at 10 µM is -24.7%.

For `Cc1noc(C)c1-c1cc(CCC2CN(CCC(N)=O)CCO2)ncn1` (stereo not drawn), the cytotoxicity at 10 µM was 6.11%.

Consider `COc1cccc([C@@H]2CN(C3CSCCSC3)C[C@H]2C(=O)O)c1`, for which the cytotoxicity at 10 µM was determined as 2.95%.

Turning to `CSCc1noc(CNC(=O)C2CCN(C(=O)C3CCCC3)CC2)n1`, the cytotoxicity at 10 µM was 9.98%.

With `COc1cc(C)sc1C(=O)N1CCCCC1c1ccccn1` (stereo not drawn), the cytotoxicity at 10 µM was 0.864%.

As to `OCCN(CCO)Cc1ccc(Br)c2cccnc12`, the cytotoxicity at 10 µM was 0.14%.

`c1ccc(-c2nnc3n2CCN(Cc2ccc4c(c2)OCCO4)C3)cc1`: the cytotoxicity at 10 µM stood at 7.66%.

As to `COCCn1cc(CC(=O)Nc2nc3c(s2)CCC3)c2ccccc21`, the cytotoxicity at 10 µM was determined as 32.8%.

In the case of `CCN(CC1CN(Cc2ncc[nH]2)CCO1)c1cccnn1` (stereo not drawn), the cytotoxicity at 10 µM stood at 1.31%.

Regarding `O=C(Cn1ccc2ccc(F)cc21)NCc1ccc(C(=O)O)cc1`, the cytotoxicity at 10 µM was 6.86%.

On to `COC(=O)N1CCC(Nc2ccc(Cl)c(C#N)n2)C1` (stereo not drawn), for which the cytotoxicity at 10 µM was -3.44%.

`CCc1cccc(OCCCN(C)C(=O)CN2CCNC2=O)c1`: the cytotoxicity at 10 µM is -2.48%.

On to `COc1cccc(CN2CC[C@H](c3nnc(-c4ccco4)o3)C2)c1`, for which the cytotoxicity at 10 µM was -1.34%.

With `CCOCC(O)CN1CCN(C(=O)c2ccncc2)CC1` (stereo not drawn), the cytotoxicity at 10 µM turned out to be 10%.

Turning to `CCc1csc(C2CCCN(C(=O)c3ccc(=O)n(CC)n3)C2)n1` (stereo not drawn), the cytotoxicity at 10 µM was -1.52%.

In the case of `Cc1cccc(NC(=O)C2CSCN2C(=O)c2cnccn2)c1C` (stereo not drawn), the cytotoxicity at 10 µM is -0.691%.

On to `CSc1cccc(CN(C)C(=O)c2ccc(C3CCCNC3)cc2)c1` (stereo not drawn), for which the cytotoxicity at 10 µM is -3.07%.

For `CC(=O)N1CCSCC1c1ccc(C)o1` (stereo not drawn), the cytotoxicity at 10 µM was -0.872%.

On to `CCc1[nH]c(C2(N)CCCCC2)nc(=O)c1C`, for which the cytotoxicity at 10 µM stood at 7.61%.

`CC(C)Oc1ncccc1CNC(=O)N1CCC1c1ccccc1` (stereo not drawn): the cytotoxicity at 10 µM is -4.92%.

Regarding `CCn1cc(NC(=O)c2cc(C)nc(N3CCOCC3)n2)cn1`, the cytotoxicity at 10 µM was 6%.

In the case of `CC[C@H]1CN2CC[C@H]1C[C@@H]2CNCc1ccc2c(c1)OCO2`, the cytotoxicity at 10 µM is -5.9%.

For the compound `CCN(C(=O)CN(Cc1cccc(O)c1)C1CCC(O)CC1)C1CC1` (stereo not drawn), the cytotoxicity at 10 µM was 1.31%.

Turning to `Cc1ccc(C(=O)N(Cc2cccc(F)c2)C2CC2)c(=O)[nH]1`, the cytotoxicity at 10 µM is -4.86%.

For `CCc1nc(CN(C)C2CCN(CC(=O)N(C)C)C2)no1` (stereo not drawn), the cytotoxicity at 10 µM was -16.7%.

Turning to `CCN1C(=O)CC[C@@H]2[C@H]1CCN2S(=O)(=O)Cc1ccc(C)cc1`, the cytotoxicity at 10 µM came out at 0.0218%.

For `Cc1nonc1C1CCCN1Cc1ccc(C(=O)Nc2nccs2)cc1` (stereo not drawn), the cytotoxicity at 10 µM is 76.7%.

Consider `CC(C)Nc1ncccc1C(=O)NC1CC(=O)N(CC(F)(F)F)C1` (stereo not drawn), for which the cytotoxicity at 10 µM was -1.54%.

As for `CN1CC(=O)N(c2cccc(F)c2)CC12CCN(S(=O)(=O)C1CC1)C2` (stereo not drawn), the cytotoxicity at 10 µM was -71.8%.

Turning to `CN(C)C(C(=O)NCc1cc(C(C)(C)C)n[nH]1)c1ccc(F)cc1` (stereo not drawn), the cytotoxicity at 10 µM was -5.54%.

For the compound `O=C(NCC1CCCCO1)c1cc(Cn2cnc3ccccc32)[nH]n1` (stereo not drawn), the cytotoxicity at 10 µM is -11.3%.

As to `CNC(=O)N1CCOCC1c1c(C)nn(C)c1C` (stereo not drawn), the cytotoxicity at 10 µM was -7.11%.

`C[C@@H]1CN2C[C@H](O)CC2CN1Cc1ccc2nccnc2c1` (stereo partly drawn): the cytotoxicity at 10 µM came out at 5.62%.

Consider `CCCC(=O)N(C)c1cc(C#N)c2ccccc2n1`, for which the cytotoxicity at 10 µM was -7.55%.

With `Cn1cnc2ccc(NC(=O)CC3CCN(S(C)(=O)=O)CC3)cc21`, the cytotoxicity at 10 µM was found to be 22.6%.

For the compound `Cc1cc(CN(C)C(=O)NCC2CCS(=O)(=O)C2)no1` (stereo not drawn), the cytotoxicity at 10 µM is -0.874%.

For `CCSc1cc(C(=O)N(CC(F)F)C(C)C)ccn1`, the cytotoxicity at 10 µM stood at 4.64%.

As to `Cn1ccnc1CN(CCCO)CC(F)(F)F`, the cytotoxicity at 10 µM is 5.68%.

On to `O=C(NCc1ccccc1)NCC1CCN(Cc2ccsc2)CC1`, for which the cytotoxicity at 10 µM is -14.1%.

`CCCN(CCc1cccc(F)c1)c1ccc2nnnn2n1`: the cytotoxicity at 10 µM worked out at 1.44%.

As to `CN1CCCC1CNC(=O)CCCOc1cccc(Br)c1` (stereo not drawn), the cytotoxicity at 10 µM was -11.3%.

`CN(C)C(=O)c1cccc(CN2CCOC(Cn3cccn3)C2)c1` (stereo not drawn): the cytotoxicity at 10 µM is -0.29%.

In the case of `CCCN1CCN(C(=O)Cc2cccnc2)[C@H]2CS(=O)(=O)C[C@H]21`, the cytotoxicity at 10 µM was -8.26%.

On to `COCC1CCCN(C(=O)c2cc(Cn3ccc4ccccc43)[nH]n2)C1` (stereo not drawn), for which the cytotoxicity at 10 µM is -11.5%.

With `O=C(N1CCOCC1)n1cnc2ccccc21`, the cytotoxicity at 10 µM is -3.11%.

In the case of `OC1CCN(C2CCN(Cc3cccc(Cn4cccn4)c3)CC2)CC1`, the cytotoxicity at 10 µM is -1.47%.

Turning to `CCOc1ccccc1C(CC(=O)Nc1nc(C)cs1)NC(C)=O` (stereo not drawn), the cytotoxicity at 10 µM is -10.9%.

As to `CC(c1nc(C2CC2)no1)N1CCN(CCN2CCCC2=O)CC1` (stereo not drawn), the cytotoxicity at 10 µM is -10.9%.

For the compound `COc1cccc(CNCC2CN(C)CCO2)c1` (stereo not drawn), the cytotoxicity at 10 µM was -15.2%.

As to `CCNC(=O)NCC1(CN2CCOCC2)CCCCC1`, the cytotoxicity at 10 µM was determined as 6.73%.

In the case of `NCc1n[nH]c(-c2cccc(F)c2)n1`, the cytotoxicity at 10 µM was -167%.

As for `O=C(Nc1cc(C2CCOCC2)[nH]n1)c1ccc(Cl)cn1`, the cytotoxicity at 10 µM is 0.78%.

As to `CC(C)c1cc(COCCC(=O)O)no1`, the cytotoxicity at 10 µM is -6.5%.

Regarding `FC(F)Oc1ccc(CNCc2cc(Cl)c3c(c2)OCO3)cc1`, the cytotoxicity at 10 µM was 2.63%.

As to `Cc1ccccc1C1(C(=O)N2CCOC(C)C2)CCOCC1` (stereo not drawn), the cytotoxicity at 10 µM stood at 5.33%.

Regarding `Cc1occc1C(=O)N1CCC[C@]2(C[C@@H](OCc3ccccn3)CO2)C1`, the cytotoxicity at 10 µM was -72.4%.

On to `COC(=O)C1CCCN1Cc1ccco1` (stereo not drawn), for which the cytotoxicity at 10 µM came to 9.21%.

With `COCCOCC(=O)N1CCC2(CCCN(C3CCOCC3)C2=O)C1` (stereo not drawn), the cytotoxicity at 10 µM was -133%.

On to `O=C([C@H]1COC[C@H]2CN(c3ccncn3)C[C@H]21)N1CCCC1`, for which the cytotoxicity at 10 µM was -140%.

`Cc1nc(CN(C)Cc2cc3c(cc2OC(F)F)OCO3)cs1`: the cytotoxicity at 10 µM was determined as 8.68%.

Turning to `Cc1nn(-c2ccccc2)nc1C(=O)N1CCCC1c1cnn(C)c1` (stereo not drawn), the cytotoxicity at 10 µM is -0.857%.

For `Cc1nc[nH]c1-c1nccn1CCCN(C)C`, the cytotoxicity at 10 µM came out at 5.05%.

`CN(C)C(CNC(=O)c1cccc(C(N)=O)c1)c1ccccc1Cl` (stereo not drawn): the cytotoxicity at 10 µM is -4.83%.

With `CC(=O)c1cn(CC(=O)N2CCCC(O)(CO)C2)c2ccccc12` (stereo not drawn), the cytotoxicity at 10 µM is -4.87%.

For `Cc1cc(C)nc(N2CCC(C(=O)Nc3ccc(C(C)C)cc3)CC2)n1`, the cytotoxicity at 10 µM was -3.02%.

As for `CNc1nc(CNC(=O)Nc2ccc(OC)cc2C)cs1`, the cytotoxicity at 10 µM was -8.17%.

Regarding `CC(C)c1nnc2n1CCN(CCCS(=O)(=O)c1ccccc1)C2`, the cytotoxicity at 10 µM is -12.3%.

`O=C1CCC(=O)N1CCn1nnc(-c2cccc(Cl)c2)n1`: the cytotoxicity at 10 µM was -5.05%.

`Cc1cccc(N(CCC(N)=O)CC(=O)NC2CCCC2)c1`: the cytotoxicity at 10 µM is -20%.

`COCCNS(=O)(=O)c1cccc2c1CN(C(=O)c1ccccc1)CC2`: the cytotoxicity at 10 µM was 5.54%.

As for `Cc1nc(C2CCCN2C(=O)CCCn2cccn2)no1` (stereo not drawn), the cytotoxicity at 10 µM is -4.77%.

For the compound `Cc1n[nH]c(C2CN(C(=O)c3ccoc3C)CCO2)n1` (stereo not drawn), the cytotoxicity at 10 µM was -22.4%.

In the case of `COc1cc(CN2CCCC(Nc3cccc(F)c3)C2)cc(Cl)c1O` (stereo not drawn), the cytotoxicity at 10 µM was -0.476%.

Regarding `Brc1ccc(C2(NCc3noc(C4CC4)n3)CCC2)cc1`, the cytotoxicity at 10 µM amounted to 13.3%.

In the case of `CCn1cc(CN2CCCn3nc(CCC(=O)NCCO)cc3C2)cn1`, the cytotoxicity at 10 µM was -18.2%.

As for `CNc1cc(CNC(=O)c2ccccc2OC)nc(-c2ccncc2)n1`, the cytotoxicity at 10 µM was -13.7%.

Consider `Cc1nc(C)n(C2CCCN(C(=O)c3ccccc3C)C2)n1` (stereo not drawn), for which the cytotoxicity at 10 µM was determined as 1.59%.

Take `O=c1cc(N2CCCCC2)cnn1CCCn1cccn1`: the cytotoxicity at 10 µM is -48.9%.

Consider `CCOCC1CN(C(=O)[C@H]2CCCO2)Cc2nnn(CC3CC3)c21` (stereo partly drawn), for which the cytotoxicity at 10 µM was -1.99%.

`CNC(=O)[C@H]1C[C@@H]2CCN(Cc3ccncc3)C[C@H]2O1`: the cytotoxicity at 10 µM came out at 10.3%.

Turning to `COc1ccc(F)c(CN2CC(=O)N(c3ccccc3C)CC2C)c1` (stereo not drawn), the cytotoxicity at 10 µM was -0.757%.
